Experimental data as given in ChEMBL document CHEMBL1134661, “N-Benzylpolyamines as vectors of boron and fluorine for cancer therapy and imaging: synthesis and biological evaluation” (J Med Chem, 2001).
Values joined by “and” are separate entries in the source; they are usually repeats but may differ in a detail not shown here. Equal values may be shown once.

How the values were obtained:
3LL cell line [1] = assay: Effect on the growth of 3LL cells by DFMO pretreatment at 48 hr incubation; assay type: functional, cell-based; details: Mus musculus
Method in brief: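 3LL cells given 5 mM DFMO 24 h after seeding for a 24 h preincubation, then 48 h with spermidine or derivative; MTT readout; growth expressed relative to cells treated with DFMO only; mean ± SEM.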

CHO [2] = assay: Compound was tested for accumulation in CHO cells by HPLC at 50 uM dose; assay type: functional, Cricetulus griseus
Method in brief: (§1)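 CHO or polyamine-transport-deficient CHO-MG cells (proline 2 µg/mL added for CHO-MG), RPMI 1640 with 10% FCS, 37 °C, 5% CO2; seeded at 5 × 10⁴ cells/mL, derivative added 24 h later for 24 h; trypsin/EDTA harvest, three PBS washes, sonication in 0.2 N perchloric acid; derivative measured by ion-pair reversed-phase HPLC with o-phthalaldehyde/N-acetylcysteine fluorescence; per mg protein (Folin); mean ± SD.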

3LL cell line [3] = assay: accumulation of compound in 3LL cells was measured with DFMO by HPLC at 50 uM dose; assay type: functional, Mus musculus
Method in brief: (§2)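 3LL cells exposed 24 h to derivative, BSH or BPA, with or without prior 24 h incubation with 5 mM DFMO; intracellular drug measured by ion-pair reversed-phase HPLC with o-phthalaldehyde fluorescence, or cellular boron by ICP-AES, per mg protein; mean ± SD; Student's t-test, p < 0.01.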

3LL cell line [4] = assay: spermine levels in 3LL cells after the treatment of 50 uM of Compound; assay type: functional, cell-based; details: Mus musculus
Method in brief: (§3)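 3LL cells incubated 24 h with derivative, some after 24 h pretreatment with 5 mM DFMO; perchloric acid extracts analyzed for putrescine, spermidine and spermine by ion-pair reversed-phase HPLC with o-phthalaldehyde post-column fluorescence, normalized to protein (Folin); mean ± SD.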

3LL cell line [5] = assay: accumulation of compound in 3LL cells was measured with DFMO by ICP-AES at 50 uM dose; assay type: functional, Mus musculus; method in brief: as §2
3LL cell line [6] = assay: accumulation of compound in 3LL cells was measured without DFMO by ICP-AES at 50 uM dose; assay type: functional, Mus musculus; method in brief: as §2
3LL cell line [7] = assay: Effect on the growth of 3LL cells was evaluated using an MTT assay at 48 hour incubation; assay type: functional, cell-based; details: Mus musculus
[8] = Compound was tested for accumulation of (50 uM) boronated polyamines in murine B16 melanoma cells; assay type: functional
Method in brief: (§4)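 Rat C6, human U251 glioblastoma or murine B16 melanoma cells exposed 24 h to 50 µM boron-containing derivative, either directly or after 24 h preincubation with 5 mM DFMO; washed cells sonicated in 0.2 N perchloric acid, derivative quantified by ion-pair reversed-phase HPLC with o-phthalaldehyde fluorescence detection, normalized to protein; mean ± SD.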

3LL cell line [9] = assay: spermidine levels in 3LL cells after the treatment of 50 uM of Compound; assay type: functional, cell-based; details: Mus musculus; method in brief: as §3
3LL cell line [10] = assay: Effect on the growth of 3LL cells was evaluated using an MTT assay at 72 hour incubation; assay type: functional, cell-based; details: Mus musculus
3LL cell line [11] = assay: accumulation of compound in 3LL cells was measured without DFMO by HPLC at 50 uM dose; assay type: functional, Mus musculus; method in brief: as §2
Nucleic Acid = assay: DNA binding affinity (conc to decrease the fluorescence of the ethidium bromide-DNA complex by 50%); assay type: nucleic-acid assay, Bos taurus
[12] = Compound was tested for accumulation of (50 uM) boronated polyamines in rat C6 glioblastoma cells; assay type: functional; method in brief: as §4
U-251 = assay: Compound was tested for accumulation of (50 uM) boronated polyamines in human U251 glioblastoma cells; assay type: functional; method in brief: as §4
CHO-MG [13] = assay: Compound was tested for accumulation in CHO-MG cells by HPLC at 50 uM dose; assay type: functional, Cricetulus griseus; method in brief: as §1
3LL cell line [14] = assay: accumulation of compound in 3LL cells was measured without DFMO by HPLC at 250 uM dose; assay type: functional, Mus musculus; method in brief: as §2
3LL cell line [15] = assay: accumulation of compound in 3LL cells was measured with DFMO by HPLC at 250 uM dose; assay type: functional, Mus musculus; method in brief: as §2
CHO [16] = assay: Compound was tested for accumulation in CHO cells by HPLC at 250 uM dose; assay type: functional, Cricetulus griseus; method in brief: as §1
CHO-MG [17] = assay: Compound was tested for accumulation in CHO-MG cells by HPLC at 250 uM dose; assay type: functional, Cricetulus griseus; method in brief: as §1
3LL cell line [18] = assay: spermidine levels in 3LL cells after the treatment of 250 uM of Compound; assay type: functional, cell-based; details: Mus musculus; method in brief: as §3
3LL cell line [19] = assay: spermine levels in 3LL cells after the treatment of 250 uM of Compound; assay type: functional, cell-based; details: Mus musculus; method in brief: as §3
3LL cell line [20] = assay: accumulation of compound in 3LL cells was measured without DFMO by HPLC at 10 uM dose; assay type: functional, Mus musculus; method in brief: as §2
3LL cell line [21] = assay: accumulation of compound in 3LL cells was measured with DFMO by HPLC at 10 uM dose; assay type: functional, Mus musculus; method in brief: as §2

SMILES	IC50 (Nucleic Acid) [µM]	IC50 (3LL cell line [1]) [µM]	Accumulation (CHO [2])	Activity (3LL cell line [3])	Level (nM (mg of protein)-1) (3LL cell line [4])	IC50 (3LL cell line [7]) [µM]	Level (nM (mg of protein)-1) (3LL cell line [9])	IC50 (3LL cell line [10]) [µM]	Accumulation (CHO-MG [13])	Activity (3LL cell line [11]) [nmol/mg protein]	Activity (3LL cell line [14])	Activity (3LL cell line [15])	Accumulation (CHO [16])	Accumulation (CHO-MG [17])	also measured
Cl.NCCCCNCCCNCc1ccc(B(O)O)cc1	37	> 1	4.78 nM (mg of protein)-1	4.18 nM (mg of protein)-1	7.25	824	0.14	400							Activity (3LL cell line [5]): 5.68 nM (mg of protein)-1; Activity (3LL cell line [6]): 2.7 nM (mg of protein)-1; Accumulation [8]: 4.75 nM (mg of protein)-1 and 9.26 nM (mg of protein)-1; Drug (3LL cell line [11]): 2.01 nM (mg of protein)-1; Activity [12]: 1.63 nM (mg of protein)-1; Accumulation (U-251): 1.65 nM (mg of protein)-1
Cl.NCCCCNCc1ccc(F)cc1	> 3000	> 10	0.9 nM (mg of protein)-1	1.31 nM (mg of protein)-1	11	568	0.92	468	0.45 nM (mg of protein)-1	0.55					
NCCCCN [PUTRESCINE]	> 11000														
CC1(C)COB(c2cccc(CN(CCCN)CCCCN)c2)OC1.Cl											4.52 nM (mg of protein)-1	3.93 nM (mg of protein)-1	5.65 nM (mg of protein)-1	3.71 nM (mg of protein)-1	

Further compounds by falling IC50 (Nucleic Acid), results first:

IC50 (Nucleic Acid) [µM]	SMILES	IC50 (3LL cell line [1]) [µM]	Accumulation (CHO [2])	Activity (3LL cell line [3])	Level (nM (mg of protein)-1) (3LL cell line [4])	IC50 (3LL cell line [7]) [µM]	Level (nM (mg of protein)-1) (3LL cell line [9])	IC50 (3LL cell line [10]) [µM]	Accumulation (CHO-MG [13])	Activity (3LL cell line [11]) [nmol/mg protein]	Activity (3LL cell line [14])	Activity (3LL cell line [15])	Accumulation (CHO [16])	Accumulation (CHO-MG [17])	also measured
3110	Cl.NCCCCNCc1ccccc1	> 50	0.4 nM (mg of protein)-1	1.03 nM (mg of protein)-1	5.79	993	0.89	604	0.1 nM (mg of protein)-1	0.34					
310	Cl.NCCCCN(CCCN)Cc1ccccc1	> 100		6.92 nM (mg of protein)-1		> 1000		> 1000		4.92	6.11 nM (mg of protein)-1	5.46 nM (mg of protein)-1	13.64 nM (mg of protein)-1	5.55 nM (mg of protein)-1	Level (nM (mg of protein)-1) (3LL cell line [18]): 4.15; Level (nM (mg of protein)-1) (3LL cell line [19]): 8.64; Activity (3LL cell line [20]): 2.59 nM (mg of protein)-1; Activity (3LL cell line [21]): 5.52 nM (mg of protein)-1
